# Measurements from the RNAGym collection of RNA variant scans (doi:10.1126/science.aae0568).
# This sample holds only a part of the variants without activity.
# B1: tRNA (parent)
# chain: GUUCCGUUGGCGUAAUGGUAACGCGUCUCCCUCCUAAGGAGAAGACUGCGGGUUCGAGUCCCGUACGGAACG
# Variants of: B1
# Experiment: yeast fitness relative to wild type (ratio to wild type); higher = fitter; tRNA-Arg(CCU), competitive growth, 37 C, YPD
# Method in brief: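 Genotype frequency changes were the basis for Darwinian fitness relative to wild type. The frequencies came from 100-nucleotide paired-end sequencing of gene amplicons from the start population and each end population of pooled yeast strains with tRNA-Arg(CCU) gene variants at the native locus. Competition ran in YPD at 37°C for 24 hours in six replicates, genotypes needed ≥ 100 starting reads, and estimates < 0.5 were set to 0.5.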
row,Variant,yeast fitness
1,U35C A57C G68C,≤ 0.5
2,U35C A57G,0.739
3,U35C A65G,0.945
4,U35C A65G C66U,0.675
5,U35C A65U,0.739
6,U35C A69C,0.943
7,U35C A69U,0.949
8,U35C A70G,0.781
9,U35C A70U,0.812
10,U35C C46G,0.906
11,U35C C46U,0.938
12,U35C C46U C55G,0.507
13,U35C C49G,0.883
14,U35C C49G A70U,0.563
15,U35C C49U C66U,0.681
16,U35C C49U G63C,0.548
17,U35C C55A A69U,≤ 0.5
18,U35C C55G,0.59
19,U35C C55G A57G,0.606
20,U35C C60G C61U,≤ 0.5
21,U35C C60U,0.546
22,U35C C60U C66U,≤ 0.5
23,U35C C61A,≤ 0.5
24,U35C C61A A69U,≤ 0.5

row,Variant,yeast fitness
1,U35C C61A G67C,≤ 0.5
2,U35C C61U,0.968
3,U35C C62A A69U,0.551
4,U35C G38A,0.891
5,U35C G38U C46U C55G,≤ 0.5
6,U35C G39C,0.747
7,U35C G39C U47A,≤ 0.5
8,U35C G41A,0.882
9,U35C G41A A43C A57G,0.501
10,U35C G41A A70G,0.689
11,U35C G44A C46G G50C U53A,0.583
12,U35C G48A,0.937
13,U35C G48A C55U A70G,0.56
14,U35C G48A C60A,0.648
15,U35C G48C C55U G56A,0.573
16,U35C G51C C55U,≤ 0.5
17,U35C G51U C61U,0.53
18,U35C G52C,≤ 0.5
19,U35C G56A,0.735
20,U35C G58A,0.77
21,U35C G67A,0.637
22,U35C G67C,0.939
23,U35C U47A,0.734
24,U35C U47A C49U,0.603

row,Variant,yeast fitness
1,U35C U47G C62U A65U,≤ 0.5
2,U35C U54A,≤ 0.5
3,U35C U54G,0.552
4,U35C U59A,0.878
5,U35C U59C A69U,0.749
6,U35C U64G C66G,≤ 0.5
7,U35G A40G A57G,0.548
8,U35G A42U A69C,≤ 0.5
9,U35G A43C,0.583
10,U35G A43G C46U,0.702
11,U35G A43G U59A,0.658
12,U35G A43U,0.707
13,U35G A45C G56C,≤ 0.5
14,U35G A45G,0.669
15,U35G A45U A57C,≤ 0.5
16,U35G A57G,0.698
17,U35G A65G,0.573
18,U35G A69U,0.769
19,U35G A70U,0.674
20,U35G C46U,0.628
21,U35G C49G A65C,≤ 0.5
22,U35G C49G G52C C62G A69C,≤ 0.5
23,U35G C49G U64A,0.525
24,U35G C55G C62U,≤ 0.5

row,Variant,yeast fitness
1,U35G C61G,≤ 0.5
2,U35G G52C G63A,0.551
3,U35G G56A,0.599
4,U35G G58A,0.675
5,U35G G58C,0.653
6,U35G G63A G68C,≤ 0.5
7,U35G G68C,0.619
8,U35G U54A C62U G68A,≤ 0.5
9,U35G U64C A70G,≤ 0.5
10,A36C,0.705
11,A36C A37C,0.54
12,A36C A37C A57C,≤ 0.5
13,A36C A37C A65C,≤ 0.5
14,A36C A37C U53G A70C,0.582
15,A36C A37G C49A A69U,≤ 0.5
16,A36C A37G C55A,0.534
17,A36C A37G G56C,≤ 0.5
18,A36C A37U G50C,0.576
19,A36C A40G,0.566
20,A36C A40G G48A A65U C66U A69U,≤ 0.5
21,A36C A40U A57C,0.52
22,A36C A40U A70U,≤ 0.5
23,A36C A42C,0.727
24,A36C A42U A43G A70G,≤ 0.5

row,Variant,yeast fitness
1,A36C A42U A43G G63C A69U,≤ 0.5
2,A36C A43C,0.626
3,A36C A43U U47A U54A,≤ 0.5
4,A36C A45C C55G C62A G68A,0.575
5,A36C A45C G48A G52C G68A,≤ 0.5
6,A36C A45C U54A A57U A65U,≤ 0.5
7,A36C A45U,0.591
8,A36C A45U U47C G52C A65U G67C,≤ 0.5
9,A36C A57C C61U A69C,≤ 0.5
10,A36C A57C G68A,0.541
11,A36C A57G,0.642
12,A36C A65C,0.601
13,A36C A69C,0.644
14,A36C A70C,0.605
15,A36C A70G,0.605
16,A36C C46A C49U,0.562
17,A36C C49A,0.563
18,A36C C49G,0.56
19,A36C C49G C61G C62G,≤ 0.5
20,A36C C49U,0.557
21,A36C C49U C55U C62G G68C,≤ 0.5
22,A36C C55A,≤ 0.5
23,A36C C55G,0.556
24,A36C C55U A65C,0.632

row,Variant,yeast fitness
1,A36C C55U G68C A70G,≤ 0.5
2,A36C C55U U59A,≤ 0.5
3,A36C C61A,0.523
4,A36C C61G A70C,0.569
5,A36C C61U A65U,≤ 0.5
6,A36C C62A G67A A70G,≤ 0.5
7,A36C C62U,0.583
8,A36C G38A U54C G58A,≤ 0.5
9,A36C G39A,≤ 0.5
10,A36C G39C A65C,0.598
11,A36C G41A U53C,0.56
12,A36C G41C,0.579
13,A36C G41C C61U,≤ 0.5
14,A36C G44A A70C,≤ 0.5
15,A36C G44C G51C,≤ 0.5
16,A36C G48A C66G,≤ 0.5
17,A36C G48C U53C A70C,≤ 0.5
18,A36C G50A C55A,0.766
19,A36C G50C,0.54
20,A36C G50C G63C,0.652
21,A36C G52A C61A,≤ 0.5
22,A36C G56A,0.61
23,A36C G56C,0.793
24,A36C G56C C66U,≤ 0.5

row,Variant,yeast fitness
1,A36C G58C,0.618
2,A36C G58C C62U,≤ 0.5
3,A36C G63C,0.558
4,A36C G67C,0.537
5,A36C G67U,0.596
6,A36C G68C,0.591
7,A36C U47A G48C C61U,≤ 0.5
8,A36C U47A G48C C62G,≤ 0.5
9,A36C U47A G48C U54G,0.544
10,A36C U47A G48C U54G A65C G67A,≤ 0.5
11,A36C U47A G48C U54G C60G,≤ 0.5
12,A36C U47A G48C U54G C62U,≤ 0.5
13,A36C U47C,0.674
14,A36C U53G,≤ 0.5
15,A36C U54A C61G,0.635
16,A36C U54G,0.522
17,A36C U59A,0.569
18,A36C U59C A65G,≤ 0.5
19,A36G,0.993
20,A36G A37G A45C G51C U59G,≤ 0.5
21,A36G A37G G58C,0.649
22,A36G A37U A42U A70G,≤ 0.5
23,A36G A40C,0.961
